Measurements taken from ChEMBL document CHEMBL2057102, “Aminothienopyridazine inhibitors of tau aggregation: evaluation of structure-activity relationship leads to selection of candidates with desirable in vivo properties” (Bioorg Med Chem, 2012).

Experiments:
[1] = Drug uptake in B6C3F1 mouse plasma at 5 mg/kg, ip after 1 hr; type: ADME, organism-based; set-up: dose 5 mg/kg, route intraperitoneal; settings: B6C3F1, mouse, plasma
How it was run: (§1)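 Single i.p. dose of 5 mg/kg, sacrifice 1 h later. Perfused brain hemispheres were homogenized in 10 mM ammonium acetate pH 5.7 (50% w/v). EDTA plasma was taken. Brain homogenate or plasma was extracted with acetonitrile and analysed by LC-MS/MS (MRM) against matrix standard curves. Brain-to-plasma ratio was taken from total levels.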

[2] = Plasma concentration in B6C3F1 mouse at 5 mg/kg, ip at 1 hr; type: ADME, organism-based; set-up: dose 5 mg/kg, route intraperitoneal; how it was run: as §1
Brain [3] = experiment: Fraction unbound in mouse brain homogenate at 1 uM after 5 hrs by equilibrium dialysis; type: ADME, tissue-based
How it was run: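 Rapid equilibrium dialysis. Compound at 1 μM in mouse plasma or brain homogenate, each diluted threefold with 100 mM sodium phosphate pH 7.4. Triplicate samples dialysed against the same buffer for 5 h at 37 °C with shaking. Both sides were matrix-matched, extracted with acetonitrile and run by LC-MS/MS. fu is buffer response over sample response; brain fu was corrected for tissue dilution.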

[4] = Drug uptake in B6C3F1 mouse brain at 50 mg/kg, po administered qd in drinking water for 3 days; type: ADME, organism-based; set-up: dose 50 mg/kg, route oral; settings: read-out: Drug uptake
How it was run: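 Brain levels were measured after 3 days. Perfused brain hemispheres were homogenized in 10 mM ammonium acetate, pH 5.7 (50% w/v), extracted with acetonitrile, and analysed by LC-MS/MS (MRM) against brain-homogenate standard curves. Free level was calculated from the equilibrium-dialysis brain unbound fraction.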

Homo sapiens [5] = organism: Homo sapiens; experiment: Inhibition of heparin-induced tau K18PL mutant aggregation assessed as soluble tau fragment level at 50 uM after 5 days by SDS-PAGE analysis
How it was run: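 Secondary centrifugation assay. Heparin-induced K18 P301L tau fibrillization mixtures with compound at 50 μM were centrifuged. Soluble and insoluble fractions were analysed by SDS-PAGE to give the percentage of tau remaining soluble.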

[6] = Ratio of drug level in brain to plasma in B6C3F1 mouse at 5 mg/kg, ip after 16 hrs; type: ADME, organism-based; set-up: dose 5 mg/kg, route intraperitoneal; settings: read-out: BPR
How it was run: (§2)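 Mice given 5 mg/kg i.p. (n = 3 per time point) and sacrificed at times from 0.5 to 16 h after dosing. Perfused brain hemispheres were homogenized in 10 mM ammonium acetate pH 5.7 (50% w/v). Plasma came from EDTA blood. Samples were extracted with acetonitrile and quantified by LC-MS/MS (MRM, positive ESI) against matrix standard curves by linear regression.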

[7] = AUC (0.5 to 16 hrs) in B6C3F1 mouse brain at 5 mg/kg, ip; type: ADME, organism-based; set-up: time 0.5-16 hr, dose 5 mg/kg, route intraperitoneal; how it was run: as §2
[8] = Oral bioavailability in B6C3F1 mouse at 10 mg/kg at 1 hr; type: ADME, organism-based; settings: in vivo
Mus musculus [9] = experiment: Toxicity in B6C3F1 mouse assessed as adverse event at 50 mg/kg, po administered in water qd for 1 month; type: organism-based; set-up: dose 50 mg/kg, route oral; settings: in vivo
How it was run: (§3)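 Female B6C3F1 mice, 2 months old (n = 5 per group), dosed for 1 month via drinking water containing 3% PEG400 and 0.5% methylcellulose. Dose equivalent 50 mg/kg/day, assuming about 5 ml water per mouse per day. Vehicle controls were included and water intake was monitored. At the end, body weight was taken, then perfusion, organ weights (heart, liver, kidney, spleen, brain) and complete blood counts.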

Mus musculus [10] = experiment: Toxicity in B6C3F1 mouse assessed as change in RBC count at 50 mg/kg, po administered in water qd for 1 month; type: organism-based; set-up: dose 50 mg/kg, route oral; settings: in vivo; how it was run: as §3
Brain [11] = experiment: Clearance in B6C3F1 mouse brain at 5 mg/kg, ip after 16 hrs; type: ADME, organism-based; set-up: dose 5 mg/kg, route intraperitoneal; settings: in vivo; how it was run: as §2
[12] = Clearance in B6C3F1 mouse plasma at 5 mg/kg, ip after 16 hrs; type: ADME, organism-based; set-up: dose 5 mg/kg, route intraperitoneal; how it was run: as §2
Plasma [13] = experiment: Free AUC (0.5 to 16 hrs) in B6C3F1 mouse plasma at 5 mg/kg, ip; type: ADME, organism-based; set-up: dose 5 mg/kg, route intraperitoneal; settings: in vivo; how it was run: as §2
Mus musculus [14] = experiment: Ratio of drug level in brain to plasma in B6C3F1 mouse at 5 mg/kg, ip after 1 hr
[15] = Drug uptake in B6C3F1 mouse brain at 5 mg/kg, ip after 1 hr; type: ADME, organism-based; set-up: dose 5 mg/kg, route intraperitoneal; settings: B6C3F1, mouse, brain, read-out: Drug uptake; how it was run: as §1
[16] = Ratio of unbound fraction in brain to plasma in B6C3F1 mouse at 5 mg/kg, ip after 16 hrs; type: ADME, organism-based; set-up: dose 5 mg/kg, route intraperitoneal; settings: in vivo; how it was run: as §2
[17] = Plasma concentration in B6C3F1 mouse at 10 mg/kg, po at 1 hr; type: ADME, organism-based; set-up: dose 10 mg/kg, route oral
Homo sapiens [18] = organism: Homo sapiens; experiment: Inhibition of heparin-induced alexa red-labelled tau K18PL mutant aggregation after 6 hrs by thioflavin-T fluorescence assay relative to control
How it was run: (§4)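 Heparin-induced fibrillization of tau K18 fragment (residues 244–369) carrying P301L, with tau at 20 μM in sodium acetate buffer. Fibril formation was read by thioflavin-T fluorescence. IC50 came from sigmoidal fitting of concentration-response data, each concentration in triplicate. Values are from a single fit, or the mean of 2 or more analyses where marked.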

Mus musculus [19] = experiment: Toxicity in B6C3F1 mouse assessed as adverse effects at 50 mg/kg, po administered qd for 1 month; type: organism-based; set-up: dose 50 mg/kg, route oral; settings: in vivo; how it was run: as §3
Mus musculus [20] = experiment: Toxicity in B6C3F1 mouse assessed as change in WBC count at 50 mg/kg, po administered in water qd for 1 month; type: organism-based; set-up: dose 50 mg/kg, route oral; settings: in vivo; how it was run: as §3
[21] = Half life in B6C3F1 mouse plasma at 5 mg/kg, ip after 16 hrs; type: ADME, organism-based; set-up: dose 5 mg/kg, route intraperitoneal; how it was run: as §2
Mus musculus [22] = experiment: Toxicity in B6C3F1 mouse assessed as change in heart weight at 50 mg/kg, po administered in water qd for 1 month; type: organism-based; set-up: dose 50 mg/kg, route oral; settings: in vivo; how it was run: as §3
Mus musculus [23] = experiment: Toxicity in B6C3F1 mouse assessed as change in lymphocyte count at 50 mg/kg, po administered in water qd for 1 month; type: organism-based; set-up: dose 50 mg/kg, route oral; settings: in vivo; how it was run: as §3
Mus musculus [24] = experiment: Toxicity in B6C3F1 mouse assessed as change in kidney weight at 50 mg/kg, po administered in water qd for 1 month; type: organism-based; set-up: dose 50 mg/kg, route oral; settings: in vivo; how it was run: as §3
Mus musculus [25] = experiment: Toxicity in B6C3F1 mouse assessed as change in liver weight at 50 mg/kg, po administered in water qd for 1 month; type: organism-based; set-up: dose 50 mg/kg, route oral; settings: in vivo; how it was run: as §3
Plasma [26] = experiment: Volume of distribution in B6C3F1 mouse plasma at 5 mg/kg, ip after 16 hrs; type: ADME, organism-based; set-up: dose 5 mg/kg, route intraperitoneal; settings: in vivo; how it was run: as §2
Mus musculus [27] = experiment: Toxicity in B6C3F1 mouse assessed as change in brain weight at 50 mg/kg, po administered in water qd for 1 month; type: organism-based; set-up: dose 50 mg/kg, route oral; settings: in vivo; how it was run: as §3
Mus musculus [28] = experiment: Toxicity in B6C3F1 mouse assessed as adverse effects up to 100 mg/kg, po; type: organism-based; set-up: dose 100 mg/kg, route oral; settings: in vivo
[29] = Inhibition of heparin-induced alexa red-labelled tau K18PL mutant aggregation after 6 hrs by thioflavin-T fluorescence assay; set-up: species or system Homo sapiens; how it was run: as §4
[30] = AUC (0.5 to 16 hrs) in B6C3F1 mouse plasma at 5 mg/kg, ip; type: ADME, organism-based; set-up: time 0.5-16 hr, dose 5 mg/kg, route intraperitoneal; how it was run: as §2
Mus musculus [31] = experiment: Toxicity in B6C3F1 mouse assessed as body weight loss at 50 mg/kg, po administered in water qd for 1 month relative to control; type: organism-based; set-up: dose 50 mg/kg, route oral; settings: in vivo; how it was run: as §3
Mus musculus [32] = experiment: Toxicity in B6C3F1 mouse assessed as change in spleen weight at 50 mg/kg, po administered in water qd for 1 month; type: organism-based; set-up: dose 50 mg/kg, route oral; settings: in vivo; how it was run: as §3
Mus musculus [33] = experiment: Toxicity in B6C3F1 mouse assessed as mild and transient lethargy at 100 mg/kg, po; type: organism-based; set-up: dose 100 mg/kg, route oral; settings: in vivo
Brain [34] = experiment: Free AUC (0.5 to 16 hrs) in B6C3F1 mouse brain at 5 mg/kg, ip; type: ADME, organism-based; set-up: dose 5 mg/kg, route intraperitoneal; settings: in vivo; how it was run: as §2
Mus musculus [35] = experiment: Toxicity in B6C3F1 mouse assessed as change in neutrophil count at 50 mg/kg, po administered in water qd for 1 month; type: organism-based; set-up: dose 50 mg/kg, route oral; settings: in vivo; how it was run: as §3

## Nc1scc2c(C(=O)NC3CC3)nn(-c3ccc(F)cc3)c(=O)c12
[1]
  concentration at 1 h: 0.61 µg/mL
[2]
  concentration at 1 h: 0.61 µg/mL
Brain [3]
  Fu: 4.3%
[4]
  concentration at 72 h: 0.139 µM
Homo sapiens [5]
  inhibition: 78%
[6]
  Kp at 16 h: 1.9
[7]
  AUC(0-t): 4.51 µg·h/mL
[8]
  bioavailability: 60%
Mus musculus [9]
  Activity: Non-toxic
Mus musculus [10]
  Activity: Non-toxic
Brain [11]
  CL: 50 mL/h
[12]
  CL/F: 1.31 mL/min
Plasma [13]
  fAUC: 0.162 µg·h/mL
Mus musculus [14]
  BPR: 1.09
[15]
  concentration at 1 h: 670 ng/g
[16]
  BPR: 1.2
[17]
  concentration at 1 h: 0.832 µg/mL
Homo sapiens [18]
  Imax: 88%
Mus musculus [19]
  Activity: Non-toxic
Mus musculus [20]
  Activity: Non-toxic
[21]
  half-life: 2.2 h
Mus musculus [22]
  Activity: Non-toxic
Mus musculus [23]
  Activity: Non-toxic
Mus musculus [24]
  Activity: Non-toxic
Mus musculus [25]
  Activity: Non-toxic
Plasma [26]
  Vd: 246 mL
Mus musculus [27]
  Activity: Non-toxic
Mus musculus [28]
  Activity: Non-toxic
[29]
  IC50: 2.5 µM
[30]
  AUC(0-t): 2.35 µg·h/mL
Mus musculus [31]
  Activity: Non-toxic
Mus musculus [32]
  Activity: Non-toxic
Mus musculus [33]
  Activity: Toxic
Brain [34]
  fAUC: 0.195 µg·h/mL
Mus musculus [35]
  Activity: Non-toxic
